Test system: Fibroblast
Assay: Multiplex assay against human fibroblast
Type: toxicity, cell-based
Method in brief: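 At seeding, live cells were stained with Hoechst33342, BioTracker Green Microtubule Cytoskeleton Dye, MitoTracker Red and Annexin V Alexa Fluor 680. After compound addition they were imaged on a CQ1 microscope at 37°C and 5% CO2, and CellPathfinder machine-learning gating sorted them into Hoechst high-intensity objects or normal cells, with normal cells further split into healthy, pyknosed or fragmented nuclei and pyknosed cells into mitotic or apoptotic. Tubulin, mitochondrial-mass and membrane-permeability phenotypes are given as per cents of cells with healthy nuclei.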

[1] = 12 h, 1 µM, compound concentration 1 uM, replicate 1
[2] = 12 h, 1 µM, compound concentration 1 uM, replicate 2
[3] = 12 h, 10 µM, compound concentration 10 uM, replicate 1
[4] = 12 h, 10 µM, compound concentration 10 uM, replicate 2
[5] = 24 h, 1 µM, compound concentration 1 uM, replicate 1
[6] = 24 h, 1 µM, compound concentration 1 uM, replicate 2
[7] = 24 h, 10 µM, compound concentration 10 uM, replicate 1
[8] = 24 h, 10 µM, compound concentration 10 uM, replicate 2
[9] = 48 h, 1 µM, compound concentration 1 uM, replicate 1
[10] = 48 h, 1 µM, compound concentration 1 uM, replicate 2
[11] = 48 h, 10 µM, compound concentration 10 uM, replicate 1
[12] = 48 h, 10 µM, compound concentration 10 uM, replicate 2

CCOc1cc2ncc(C#N)c(Nc3ccc(OCc4ccccn4)c(Cl)c3)c2cc1NC(=O)/C=C/CN(C)C [NERATINIB]
Population Apoptotic (%) [1]: 55%
Population Fragmented Nuclei (%) [1]: 21%
Population Healthy Nuclei (%) [1]: 37%
Population Hoechst High Intensity Objects (%) [1]: 14%
Population Membrane Permeable-Phenotype (%) [1]: 25%
Population Mitochondria Different-Phenotype (%) [1]: 13%
Population Mitotic Cells (%) [1]: 44%
Population Normal (%) [1]: 85%
Population Pyknosed Nuclei (%) [1]: 41%
Population Tubulin-Different-Phenotype (%) [1]: 58%
Total Cell Count [1]: 134
Population Apoptotic (%) [2]: 11%
Population Fragmented Nuclei (%) [2]: 9%
Population Healthy Nuclei (%) [2]: 82%
Population Hoechst High Intensity Objects (%) [2]: 8%
Population Membrane Permeable-Phenotype (%) [2]: 4%
Population Mitochondria Different-Phenotype (%) [2]: 18%
Population Mitotic Cells (%) [2]: 88%
Population Normal (%) [2]: 91%
Population Pyknosed Nuclei (%) [2]: 9%
Population Tubulin-Different-Phenotype (%) [2]: 15%
Total Cell Count [2]: 64
Population Apoptotic (%) [3]: 45%
Population Fragmented Nuclei (%) [3]: 25%
Population Healthy Nuclei (%) [3]: 44%
Population Hoechst High Intensity Objects (%) [3]: 34%
Population Membrane Permeable-Phenotype (%) [3]: 7%
Population Mitochondria Different-Phenotype (%) [3]: 1%
Population Mitotic Cells (%) [3]: 54%
Population Normal (%) [3]: 65%
Population Pyknosed Nuclei (%) [3]: 30%
Population Tubulin-Different-Phenotype (%) [3]: 13%
Total Cell Count [3]: 621
Population Apoptotic (%) [4]: 12%
Population Fragmented Nuclei (%) [4]: 35%
Population Healthy Nuclei (%) [4]: 50%
Population Hoechst High Intensity Objects (%) [4]: 27%
Population Mitochondria Different-Phenotype (%) [4]: 16%
Population Mitotic Cells (%) [4]: 87%
Population Normal (%) [4]: 72%
Population Pyknosed Nuclei (%) [4]: 13%
Population Tubulin-Different-Phenotype (%) [4]: 42%
Total Cell Count [4]: 109
Population Apoptotic (%) [5]: 64%
Population Fragmented Nuclei (%) [5]: 21%
Population Healthy Nuclei (%) [5]: 40%
Population Hoechst High Intensity Objects (%) [5]: 18%
Population Membrane Permeable-Phenotype (%) [5]: 32%
Population Mitochondria Different-Phenotype (%) [5]: 11%
Population Mitotic Cells (%) [5]: 35%
Population Normal (%) [5]: 81%
Population Pyknosed Nuclei (%) [5]: 37%
Population Tubulin-Different-Phenotype (%) [5]: 53%
Total Cell Count [5]: 129
Population Apoptotic (%) [6]: 23%
Population Fragmented Nuclei (%) [6]: 9%
Population Healthy Nuclei (%) [6]: 76%
Population Hoechst High Intensity Objects (%) [6]: 5%
Population Membrane Permeable-Phenotype (%) [6]: 5%
Population Mitochondria Different-Phenotype (%) [6]: 6%
Population Mitotic Cells (%) [6]: 76%
Population Normal (%) [6]: 94%
Population Pyknosed Nuclei (%) [6]: 14%
Population Tubulin-Different-Phenotype (%) [6]: 11%
Total Cell Count [6]: 73
Population Apoptotic (%) [7]: 52%
Population Fragmented Nuclei (%) [7]: 25%
Population Healthy Nuclei (%) [7]: 48%
Population Hoechst High Intensity Objects (%) [7]: 39%
Population Membrane Permeable-Phenotype (%) [7]: 3%
Population Mitochondria Different-Phenotype (%) [7]: 3%
Population Mitotic Cells (%) [7]: 47%
Population Normal (%) [7]: 60%
Population Pyknosed Nuclei (%) [7]: 26%
Population Tubulin-Different-Phenotype (%) [7]: 15%
Total Cell Count [7]: 651
Population Apoptotic (%) [8]: 12%
Population Fragmented Nuclei (%) [8]: 36%
Population Healthy Nuclei (%) [8]: 49%
Population Hoechst High Intensity Objects (%) [8]: 26%
Population Membrane Permeable-Phenotype (%) [8]: 10%
Population Mitochondria Different-Phenotype (%) [8]: 14%
Population Mitotic Cells (%) [8]: 87%
Population Normal (%) [8]: 73%
Population Pyknosed Nuclei (%) [8]: 14%
Population Tubulin-Different-Phenotype (%) [8]: 34%
Total Cell Count [8]: 124
Population Apoptotic (%) [9]: 61%
Population Fragmented Nuclei (%) [9]: 36%
Population Healthy Nuclei (%) [9]: 45%
Population Hoechst High Intensity Objects (%) [9]: 18%
Population Membrane Permeable-Phenotype (%) [9]: 26%
Population Mitochondria Different-Phenotype (%) [9]: 6%
Population Mitotic Cells (%) [9]: 38%
Population Normal (%) [9]: 81%
Population Pyknosed Nuclei (%) [9]: 18%
Population Tubulin-Different-Phenotype (%) [9]: 51%
Total Cell Count [9]: 122
Population Apoptotic (%) [10]: 33%
Population Fragmented Nuclei (%) [10]: 20%
Population Healthy Nuclei (%) [10]: 76%
Population Hoechst High Intensity Objects (%) [10]: 12%
Population Membrane Permeable-Phenotype (%) [10]: 9%
Population Mitochondria Different-Phenotype (%) [10]: 4%
Population Mitotic Cells (%) [10]: 66%
Population Normal (%) [10]: 87%
Population Pyknosed Nuclei (%) [10]: 2%
Population Tubulin-Different-Phenotype (%) [10]: 14%
Total Cell Count [10]: 123
Population Apoptotic (%) [11]: 55%
Population Fragmented Nuclei (%) [11]: 28%
Population Healthy Nuclei (%) [11]: 42%
Population Hoechst High Intensity Objects (%) [11]: 42%
Population Membrane Permeable-Phenotype (%) [11]: 5%
Population Mitochondria Different-Phenotype (%) [11]: 4%
Population Mitotic Cells (%) [11]: 44%
Population Normal (%) [11]: 57%
Population Pyknosed Nuclei (%) [11]: 28%
Population Tubulin-Different-Phenotype (%) [11]: 11%
Total Cell Count [11]: 626
Population Apoptotic (%) [12]: 62%
Population Fragmented Nuclei (%) [12]: 24%
Population Healthy Nuclei (%) [12]: 56%
Population Hoechst High Intensity Objects (%) [12]: 48%
Population Membrane Permeable-Phenotype (%) [12]: 2%
Population Mitochondria Different-Phenotype (%) [12]: 1%
Population Mitotic Cells (%) [12]: 37%
Population Normal (%) [12]: 51%
Population Pyknosed Nuclei (%) [12]: 19%
Population Tubulin-Different-Phenotype (%) [12]: 18%
Total Cell Count [12]: 814

— ChEMBL document CHEMBL4689842, “EUbOPEN Chemogenomics Library wave 1” (2021)
